# Results as given in ChEMBL document CHEMBL4689842, “EUbOPEN Chemogenomics Library wave 1” (2021).
# Test system: U2OS
# Assay: Multiplex assay against U2OS
# Assay type: toxicity, cell-based
# Conditions: human
# Outline: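 Values for tubulin, mitochondrial-mass and membrane-permeability phenotypes are per cents of cells with healthy nuclei. These cells were identified by CellPathfinder machine-learning gating of live cells that had been stained at seeding with Hoechst33342, BioTracker Green Microtubule Cytoskeleton Dye, MitoTracker Red and Annexin V Alexa Fluor 680 and imaged on a CQ1 microscope at 37°C and 5% CO2 after compound addition. The gating first set Hoechst high-intensity objects apart from normal cells, then split normal cells into healthy, pyknosed or fragmented nuclei, and pyknosed cells into mitotic or apoptotic.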
# [1] = 12 h, 1 µM, compound concentration 1 uM, replicate 1
# [2] = 12 h, 1 µM, compound concentration 1 uM, replicate 2
# [3] = 12 h, 10 µM, compound concentration 10 uM, replicate 1
# [4] = 12 h, 10 µM, compound concentration 10 uM, replicate 2
# [5] = 24 h, 1 µM, compound concentration 1 uM, replicate 1
# [6] = 24 h, 1 µM, compound concentration 1 uM, replicate 2
# [7] = 24 h, 10 µM, compound concentration 10 uM, replicate 1
# [8] = 24 h, 10 µM, compound concentration 10 uM, replicate 2
# [9] = 48 h, 1 µM, compound concentration 1 uM, replicate 1
# [10] = 48 h, 1 µM, compound concentration 1 uM, replicate 2
# [11] = 48 h, 10 µM, compound concentration 10 uM, replicate 1
# [12] = 48 h, 10 µM, compound concentration 10 uM, replicate 2
structure (smiles),measurement,setting,value
CCc1ccc(OCc2ccccc2C(=O)Nc2ccc3nc(C)cc(N)c3c2)cc1.Cl,Population Apoptotic (%),[1],80%
same,Population Fragmented Nuclei (%),[1],25%
same,Population Healthy Nuclei (%),[1],34%
same,Population Hoechst High Intensity Objects (%),[1],10%
same,Population Membrane Permeable-Phenotype (%),[1],27%
same,Population Mitochondria Different-Phenotype (%),[1],95%
same,Population Mitotic Cells (%),[1],19%
same,Population Normal (%),[1],89%
same,Population Pyknosed Nuclei (%),[1],40%
same,Population Tubulin-Different-Phenotype (%),[1],87%
same,Total Cell Count,[1],191
same,Population Apoptotic (%),[2],71%
same,Population Fragmented Nuclei (%),[2],33%
same,Population Healthy Nuclei (%),[2],33%
same,Population Hoechst High Intensity Objects (%),[2],16%
same,Population Membrane Permeable-Phenotype (%),[2],28%
same,Population Mitochondria Different-Phenotype (%),[2],92%
same,Population Mitotic Cells (%),[2],28%
same,Population Normal (%),[2],84%
same,Population Pyknosed Nuclei (%),[2],33%
same,Population Tubulin-Different-Phenotype (%),[2],85%
same,Total Cell Count,[2],68
same,Population Apoptotic (%),[3],78%
same,Population Fragmented Nuclei (%),[3],9%
same,Population Healthy Nuclei (%),[3],22%
same,Population Hoechst High Intensity Objects (%),[3],7%
same,Population Membrane Permeable-Phenotype (%),[3],75%
same,Population Mitotic Cells (%),[3],21%
same,Population Normal (%),[3],92%
same,Population Pyknosed Nuclei (%),[3],68%
same,Population Tubulin-Different-Phenotype (%),[3],97%
same,Total Cell Count,[3],129
same,Population Apoptotic (%),[4],76%
same,Population Fragmented Nuclei (%),[4],8%
same,Population Healthy Nuclei (%),[4],14%
same,Population Hoechst High Intensity Objects (%),[4],12%
same,Population Membrane Permeable-Phenotype (%),[4],100%
same,Population Mitochondria Different-Phenotype (%),[4],100%
same,Population Mitotic Cells (%),[4],23%
same,Population Normal (%),[4],87%
same,Population Pyknosed Nuclei (%),[4],77%
same,Population Tubulin-Different-Phenotype (%),[4],100%
same,Total Cell Count,[4],50
same,Population Apoptotic (%),[5],90%
same,Population Fragmented Nuclei (%),[5],44%
same,Population Healthy Nuclei (%),[5],16%
same,Population Hoechst High Intensity Objects (%),[5],11%
same,Population Membrane Permeable-Phenotype (%),[5],57%
same,Population Mitochondria Different-Phenotype (%),[5],94%
same,Population Mitotic Cells (%),[5],9%
same,Population Normal (%),[5],88%
same,Population Pyknosed Nuclei (%),[5],38%
same,Population Tubulin-Different-Phenotype (%),[5],73%
same,Total Cell Count,[5],234
same,Population Apoptotic (%),[6],83%
same,Population Fragmented Nuclei (%),[6],25%
same,Population Healthy Nuclei (%),[6],28%
same,Population Hoechst High Intensity Objects (%),[6],17%
same,Population Membrane Permeable-Phenotype (%),[6],27%
same,Population Mitochondria Different-Phenotype (%),[6],90%
same,Population Mitotic Cells (%),[6],16%
same,Population Normal (%),[6],82%
same,Population Pyknosed Nuclei (%),[6],46%
same,Population Tubulin-Different-Phenotype (%),[6],63%
same,Total Cell Count,[6],92
same,Population Apoptotic (%),[7],79%
same,Population Fragmented Nuclei (%),[7],7%
same,Population Healthy Nuclei (%),[7],13%
same,Population Hoechst High Intensity Objects (%),[7],12%
same,Population Membrane Permeable-Phenotype (%),[7],54%
same,Population Mitochondria Different-Phenotype (%),[7],100%
same,Population Mitotic Cells (%),[7],20%
same,Population Normal (%),[7],87%
same,Population Pyknosed Nuclei (%),[7],78%
same,Population Tubulin-Different-Phenotype (%),[7],95%
same,Total Cell Count,[7],127
same,Population Apoptotic (%),[8],70%
same,Population Fragmented Nuclei (%),[8],15%
same,Population Healthy Nuclei (%),[8],38%
same,Population Hoechst High Intensity Objects (%),[8],31%
same,Population Membrane Permeable-Phenotype (%),[8],47%
same,Population Mitochondria Different-Phenotype (%),[8],94%
same,Population Mitotic Cells (%),[8],30%
same,Population Normal (%),[8],68%
same,Population Pyknosed Nuclei (%),[8],45%
same,Population Tubulin-Different-Phenotype (%),[8],94%
same,Total Cell Count,[8],47
same,Population Apoptotic (%),[9],96%
same,Population Fragmented Nuclei (%),[9],46%
same,Population Healthy Nuclei (%),[9],3%
same,Population Hoechst High Intensity Objects (%),[9],15%
same,Population Membrane Permeable-Phenotype (%),[9],75%
same,Population Mitochondria Different-Phenotype (%),[9],100%
same,Population Mitotic Cells (%),[9],3%
same,Population Normal (%),[9],84%
same,Population Pyknosed Nuclei (%),[9],50%
same,Population Tubulin-Different-Phenotype (%),[9],75%
same,Total Cell Count,[9],377
same,Population Apoptotic (%),[10],100%
same,Population Fragmented Nuclei (%),[10],29%
same,Population Healthy Nuclei (%),[10],37%
same,Population Hoechst High Intensity Objects (%),[10],28%
same,Population Membrane Permeable-Phenotype (%),[10],71%
same,Population Mitochondria Different-Phenotype (%),[10],92%
same,Population Mitotic Cells (%),[10],0%
same,Population Normal (%),[10],71%
same,Population Pyknosed Nuclei (%),[10],32%
same,Population Tubulin-Different-Phenotype (%),[10],78%
same,Total Cell Count,[10],140
same,Population Apoptotic (%),[11],84%
same,Population Fragmented Nuclei (%),[11],9%
same,Population Healthy Nuclei (%),[11],12%
same,Population Hoechst High Intensity Objects (%),[11],11%
same,Population Membrane Permeable-Phenotype (%),[11],40%
same,Population Mitochondria Different-Phenotype (%),[11],95%
same,Population Mitotic Cells (%),[11],16%
same,Population Normal (%),[11],88%
same,Population Pyknosed Nuclei (%),[11],77%
same,Population Tubulin-Different-Phenotype (%),[11],90%
same,Total Cell Count,[11],130
same,Population Apoptotic (%),[12],100%
same,Population Fragmented Nuclei (%),[12],47%
same,Population Healthy Nuclei (%),[12],43%
same,Population Hoechst High Intensity Objects (%),[12],63%
same,Population Membrane Permeable-Phenotype (%),[12],60%
same,Population Mitochondria Different-Phenotype (%),[12],90%
same,Population Mitotic Cells (%),[12],0%
same,Population Normal (%),[12],36%
same,Population Pyknosed Nuclei (%),[12],8%
same,Total Cell Count,[12],52
